Source: ChEMBL document CHEMBL2390931, “Synthesis and antifungal activity of some s-mercaptotriazolobenzothiazolyl amino acid derivatives” (2013)
≈ marks a conversion by molar mass, not a printed value. Calls of active or inactive are those of the source. No cut-off for these calls is given here.

How the values were obtained:
Assay type in all cases: functional
Candida albicans [1] = assay: Antifungal activity against Candida albicans up to 24 hrs
Outline: (§1)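 MFC in tubes of standardized spore suspension (10⁴ CFU/mL) of clinical isolates, each dosed with compound at increasing concentrations starting from the MIC. Controls: solvent at its highest level, and fluconazole. CFU counted and viability checked at intervals over 0–24 h. MFC is the lowest concentration killing about 99% of viable CFU.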

Candida albicans [2] = assay: Antifungal activity against Candida albicans by agar diffusion technique
Outline: (§2)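 Clinical isolates (A. flavus mold; C. albicans yeast), spore suspension standardized at 10⁴ CFU/mL. DMSO stocks diluted to a concentration series. Approximate MIC by agar diffusion (well technique), taken as the concentration giving minimal inhibition around the well.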

Aspergillus flavus [3] = assay: Antifungal activity against Aspergillus flavus up to 24 hrs; outline: as §1
Aspergillus flavus [4] = assay: Antifungal activity against Aspergillus flavus by agar diffusion technique; outline: as §2
Candida albicans [5] = assay: Antifungal activity against Candida albicans at 500 ppm; settings: for zone of inhibition at 500 ppm: read-out: DIZ
Outline: (§3)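 Agar well diffusion against clinical isolates (A. flavus mold; C. albicans yeast); standardized spore suspension 10⁴ CFU/mL. Compounds dissolved in DMSO as a parent stock, diluted to test levels (100, 300, 500, 1000 ppm).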

Candida albicans [6] = assay: Antifungal activity against Candida albicans at 1000 ppm; settings: read-out: DIZ; outline: as §3
Candida albicans [7] = assay: Antifungal activity against Candida albicans at 300 ppm; settings: for zone of inhibition at 300 ppm: read-out: DIZ; outline: as §3
Candida albicans [8] = assay: Antifungal activity against Candida albicans at 100 ppm; settings: for zone of inhibition at 100 ppm: read-out: DIZ; outline: as §3
Aspergillus flavus [9] = assay: Antifungal activity against Aspergillus flavus at 500 ppm; settings: for zone of inhibition at 500 ppm: read-out: DIZ; outline: as §3
Aspergillus flavus [10] = assay: Antifungal activity against Aspergillus flavus at 1000 ppm; settings: for zone of inhibition at 1000 ppm: read-out: DIZ; outline: as §3
Aspergillus flavus [11] = assay: Antifungal activity against Aspergillus flavus at 100 ppm
Outline: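 Clinical isolate of A. flavus (mold) tested by agar diffusion, well technique, using a standardized spore suspension of 10⁴ CFU/mL. Compounds were dissolved in dimethylsulphoxide and diluted from a parent stock.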

Aspergillus flavus [12] = assay: Antifungal activity against Aspergillus flavus at 300 ppm; settings: for zone of inhibition at 300 ppm: read-out: DIZ; outline: as §3

SMILES | MFC (Candida albicans [1]) | MIC (Candida albicans [2]) [µg/mL] | MFC (Aspergillus flavus [3]) | MFC (Aspergillus flavus [4]) [µg/mL] | zone of inhibition at 500 ppm (Candida albicans [5]) [mm] | zone of inhibition at 1000 ppm (Candida albicans [6]) [mm] | zone of inhibition at 300 ppm (Candida albicans [7]) [mm] | zone of inhibition at 100 ppm (Candida albicans [8]) [mm] | zone of inhibition at 500 ppm (Aspergillus flavus [9]) [mm] | zone of inhibition at 1000 ppm (Aspergillus flavus [10]) [mm] | zone of inhibition at 100 ppm (Aspergillus flavus [11]; read-out: DIZ) [mm] | zone of inhibition at 300 ppm (Aspergillus flavus [12]) [mm] | MIC (Aspergillus flavus [4]) | diameter of the inhibition zone (DIZ) (Candida albicans [8]) | diameter of the inhibition zone (DIZ) (Aspergillus flavus [11]) | diameter of the inhibition zone (DIZ) (Aspergillus flavus [12]) | diameter of the inhibition zone (DIZ) (Aspergillus flavus [9]) | diameter of the inhibition zone (DIZ) (Aspergillus flavus [10]) | diameter of the inhibition zone (DIZ) (Candida albicans [7]) | diameter of the inhibition zone (DIZ) (Candida albicans [5])
OC(Cn1cncn1)(Cn1cncn1)c1ccc(F)cc1F [FLUCONAZOLE] | 300 µg/mL (≈ 980 µM) | 100 (≈ 327 µM) | 300 µg/mL (≈ 980 µM) | 100 (≈ 327 µM) | > 16 | > 16 | 10 | < 10 | > 16 | > 16 | < 10 | 10 |  |  |  |  |  |  |  | 
O=C(O)CCn1nc2sc3ccccc3n2c1=S | inactive | 300 (≈ 1070 µM) | inactive |  | 10 | > 16 | < 10 |  | < 10 | 10 |  |  | 500 µg/mL (≈ 1790 µM) | inactive | inactive | inactive |  |  |  | 
O=C(O)CSc1nnc2sc3ccccc3n12 | inactive | 300 (≈ 1130 µM) | 500 µg/mL (≈ 1880 µM) |  | < 10 | 10 | < 10 |  |  | < 10 |  |  | 1000 µg/mL (≈ 3770 µM) | inactive | inactive | inactive | inactive |  |  | 
NNC(=O)CSc1nnc2sc3ccccc3n12 | 500 µg/mL (≈ 1790 µM) | 100 (≈ 358 µM) | inactive |  | 10 | > 16 | < 10 | < 10 |  |  |  |  | inactive |  | inactive | inactive | inactive | inactive |  | 
COC(=O)[C@H](CC(C)C)NC(=O)CSc1nnc2sc3ccccc3n12 | inactive | 500 (≈ 1270 µM) | inactive |  | < 10 | 10 |  |  |  |  |  |  | inactive | inactive | inactive | inactive | inactive | inactive | inactive | 
COC(=O)[C@H](CCSC)NC(=O)CCn1nc2sc3ccccc3n2c1=S | inactive | 500 (≈ 1180 µM) | inactive |  | < 10 | 10 |  |  |  | < 10 |  |  | 1000 µg/mL (≈ 2360 µM) | inactive | inactive | inactive | inactive |  | inactive | 
COC(=O)[C@H](CCSC)NC(=O)CSc1nnc2sc3ccccc3n12 | inactive | 1000 (≈ 2440 µM) | inactive |  |  | < 10 |  |  |  |  |  |  | inactive | inactive | inactive | inactive | inactive | inactive | inactive | inactive
Sc1nc2ccccc2s1 [2-MERCAPTOBENZOTHIAZOLE] | 500 µg/mL (≈ 2990 µM) | 100 (≈ 598 µM) | inactive |  | 10 | > 16 | < 10 | < 10 | < 10 | 10 |  |  | 500 µg/mL (≈ 2990 µM) |  | inactive | inactive |  |  |  | 
O=C(CSc1nnc2sc3ccccc3n12)N(C(=O)NC1CCCCC1)C1CCCCC1 | inactive | 100 (≈ 212 µM) | 500 µg/mL (≈ 1060 µM) |  | 10 | > 16 | < 10 | < 10 | 10 | > 16 |  | < 10 | 300 µg/mL (≈ 636 µM) |  | inactive |  |  |  |  | 
O=C(CCn1nc2sc3ccccc3n2c1=S)N(C(=O)NC1CCCCC1)C1CCCCC1 | 500 µg/mL (≈ 1030 µM) | 100 (≈ 206 µM) | inactive |  | > 16 | > 16 | 10 | < 10 | 10 | > 16 |  | < 10 | 300 µg/mL (≈ 618 µM) |  | inactive |  |  |  |  | 
O=C(CCSc1nnc2sc3ccccc3n12)N(C(=O)NC1CCCCC1)C1CCCCC1 | inactive | 300 (≈ 618 µM) | inactive |  | 10 | > 16 | < 10 |  |  | < 10 |  |  | 1000 µg/mL (≈ 2060 µM) | inactive | inactive | inactive | inactive |  |  | 
COC(=O)[C@H](Cc1ccc(O)cc1)NC(=O)CSc1nnc2sc3ccccc3n12 | inactive | 100 (≈ 226 µM) | inactive |  | > 16 | > 16 | < 10 | < 10 |  | < 10 |  |  | 1000 µg/mL (≈ 2260 µM) |  | inactive | inactive | inactive |  |  | 
COC(=O)CNC(=O)CSc1nnc2sc3ccccc3n12 | inactive | 500 (≈ 1490 µM) | inactive |  | < 10 | 10 |  |  |  | < 10 |  |  | 1000 µg/mL (≈ 2970 µM) | inactive | inactive | inactive | inactive |  | inactive | 
Sc1nnc2sc3ccccc3n12 | 500 µg/mL (≈ 2410 µM) | 100 (≈ 482 µM) | 500 µg/mL (≈ 2410 µM) |  | > 16 | > 16 | 10 | < 10 | 10 | > 16 |  | < 10 | 300 µg/mL (≈ 1450 µM) |  | inactive |  |  |  |  | 
NNC(=O)CCn1nc2sc3ccccc3n2c1=S | inactive | 1000 (≈ 3410 µM) | inactive |  |  | < 10 |  |  |  |  |  |  | inactive | inactive | inactive | inactive | inactive | inactive | inactive | inactive
COC(=O)C(NC(=O)CSc1nnc2sc3ccccc3n12)C(C)O (racemic) | inactive | 500 (≈ 1310 µM) | inactive |  | < 10 | 10 |  |  |  | 10 |  |  | 1000 µg/mL (≈ 2630 µM) | inactive | inactive | inactive | inactive |  | inactive | 
COC(=O)CCNC(=O)CSc1nnc2sc3ccccc3n12 | inactive | 1000 (≈ 2850 µM) | inactive |  |  | < 10 |  |  |  | < 10 |  |  | inactive | inactive | inactive | inactive | inactive |  | inactive | inactive
COC(=O)CCn1nc2sc3ccccc3n2c1=S | inactive | 300 (≈ 1020 µM) | inactive |  | < 10 | > 16 | < 10 |  |  | < 10 |  |  | 1000 µg/mL (≈ 3410 µM) | inactive | inactive | inactive | inactive |  |  | 
COC(=O)[C@H](CCSC)NC(=O)CCSc1nnc2sc3ccccc3n12 | inactive | 500 (≈ 1180 µM) | inactive |  | < 10 | 10 |  |  |  | < 10 |  |  | 1000 µg/mL (≈ 2360 µM) | inactive | inactive | inactive | inactive |  | inactive | 
